≈ marks a conversion by molar mass, not a printed value.
What was measured:
Type in all cases: functional
Mycolicibacterium phlei = test: Antimycobacterial activity against Mycobacterium phlei ATCC 11758 after 72 hrs by MTT assay; conditions: ATCC 11758, 72 h
Procedure, shortened: (§1)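 Standard broth microdilution MIC in Ca2+/Mg2+-adjusted Mueller-Hinton broth; strains kept on Columbia blood agar with 5% defibrinated horse blood. DMSO stocks diluted into MHB, 2-fold series with final range […]. Inoculum from 0.5 McFarland standard in saline, final 5 × 10^5 cfu/mL; 37 °C for 72 h. Growth read by MTT (20 min, 37 °C, blue = growth); MIC = lowest concentration with no growth.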

Mycolicibacterium aurum = test: Antimycobacterial activity against Mycobacterium aurum after 120 hrs by MTT assay
Procedure, shortened: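 Broth microdilution MIC in Ca2+/Mg2+-adjusted Mueller-Hinton broth; strain maintained on Columbia blood agar with 5% defibrinated horse blood. Compounds dissolved in DMSO, diluted into MHB, 2-fold serial dilutions giving final 512 to 1 μg/mL. Inoculum from 0.5 McFarland in saline, final 5 × 10^5 cfu/mL. Incubated 37 °C, 120 h. MTT added, 20 min at 37 °C; blue indicates growth; MIC = lowest concentration without growth.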

[1] = system: Mycolicibacterium smegmatis; test: Antimycobacterial activity against Mycobacterium smegmatis ATCC 14468 after 72 hrs by MTT assay; conditions: ATCC 14468, 72 h; procedure, shortened: as §1
[2] = system: Mycolicibacterium fortuitum; test: Antimycobacterial activity against Mycobacterium fortuitum ATCC 6841 after 72 hrs by MTT assay; conditions: ATCC 6841, 72 h; procedure, shortened: as §1

SMILES: C/C(=C\CC/C(C)=C/CC/C(C)=C/Cc1c(O)c2ccccc2oc1=O)CO
- MIC (Mycolicibacterium phlei): 16 µg/mL (≈ 41.8 µM)
- MIC (Mycolicibacterium aurum): 32 µg/mL (≈ 83.7 µM)
- MIC [1]: 16 µg/mL (≈ 41.8 µM)
- MIC [2]: 64 µg/mL (≈ 167 µM)

SMILES: C/C(=C\CC/C(C)=C/Cc1c(O)c2ccccc2oc1=O)CC/C=C(\C)COC(=O)c1ccccc1
- MIC (Mycolicibacterium phlei): 2 µg/mL (≈ 4.11 µM)
- MIC (Mycolicibacterium aurum): 8 µg/mL (≈ 16.4 µM)
- MIC [1]: 2 µg/mL (≈ 4.11 µM)
- MIC [2]: 16 µg/mL (≈ 32.9 µM)

SMILES: CC[C@@H](CO)NCCN[C@@H](CC)CO [ETHAMBUTOL]
- MIC (Mycolicibacterium phlei): 2 µg/mL (≈ 9.79 µM)
- MIC (Mycolicibacterium aurum): 0.5 µg/mL (≈ 2.45 µM)
- MIC [1]: 0.5 µg/mL (≈ 2.45 µM)
- MIC [2]: 8 µg/mL (≈ 39.2 µM)

SMILES: CC(C)=CCC/C(C)=C/CC/C(C)=C/Cc1c(O)c2ccccc2oc1=O
- MIC (Mycolicibacterium phlei): 2 µg/mL (≈ 5.46 µM)
- MIC (Mycolicibacterium aurum): 2 µg/mL (≈ 5.46 µM)
- MIC [1]: 0.5 µg/mL (≈ 1.36 µM)
- MIC [2]: 2 µg/mL (≈ 5.46 µM)

SMILES: CC(=O)OC/C(C)=C/CC/C(C)=C/CC/C(C)=C/Cc1c(O)c2ccccc2oc1=O
- MIC (Mycolicibacterium phlei): 8 µg/mL (≈ 18.8 µM)
- MIC (Mycolicibacterium aurum): 16 µg/mL (≈ 37.7 µM)
- MIC [1]: 8 µg/mL (≈ 18.8 µM)
- MIC [2]: 32 µg/mL (≈ 75.4 µM)

SMILES: CCCCCCCCCc1c(O)c2ccccc2oc1=O
- MIC [2]: 3.5 µg/mL (≈ 12.1 µM)

SMILES: NNC(=O)c1ccncc1 [ISONIAZID]
- MIC (Mycolicibacterium phlei): 4 µg/mL (≈ 29.2 µM)
- MIC (Mycolicibacterium aurum): 2 µg/mL (≈ 14.6 µM)
- MIC [1]: 1 µg/mL (≈ 7.29 µM)
- MIC [2]: 0.5 µg/mL (≈ 3.65 µM)
